Like-named read-outs stand apart in the source and are kept apart here.
Legend:
MCF-7 = assay: Cytotoxicity assay; assay type: cell-based, human; settings: read-out: IC50 (50% inhibitory concentration), MCF-7
Procedure, shortened: (§1)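 HepG2 cells (DMEM) or MCF-7 cells (RPMI-1640), each with 10% FBS, at 37 °C and 5% CO2. Cells were trypsinised, counted by trypan blue and seeded at 2.5 × 10^3 cells/well overnight. Test compound at 100, 50, 25, 12.5, 6.25 and 0 μM in 1% FBS medium, quadruplicate, 48 h. Adherent cells stained with 0.02% crystal violet, washed with water, dye dissolved in 1% SDS, A595. IC50 by linear regression of concentration against inhibition rate.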

HEPG2 = assay: Cytotoxicity assay; assay type: cell-based, human; settings: read-out: IC50 (50% inhibitory concentration), HEPG2
Procedure, shortened: as §1

HEPG2.2.15 = assay: Cytotoxicity assay; assay type: cell-based; settings: read-out: IC50 (50% inhibitory concentration), HEPG2.2.15; human hepatocellular carcinoma, HBV transformed, 48 hours, 1% FBS, mean ± SD
Procedure, shortened: (§2)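 Cells grown at 37 °C, 5% CO2 with 10% FBS (HepG2.2.15 in DMEM; MDA-MB-231 in DMEM/F12 1:1) and trypsinised and trypan blue-counted 24 h before. Seeded at 2.5 × 10^3 per well overnight, then exposed in quadruplicate to 100–6.25 μM plus 0 μM in 1% FBS medium for 48 h. Crystal violet stain, water wash, SDS solubilisation, A595. IC50 from linear regression of concentration against inhibition rate.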

MDA-MB-231 = assay: Cytotoxicity assay; assay type: cell-based; settings: read-out: IC50 (50% inhibitory concentration), MDA-MB-231; human breast cancer, 48 hours, 1% FBS, mean ± SD
Procedure, shortened: as §2

SARS-CoV-2 3CL protease = SARS-CoV-2 3CL protease (Severe acute respiratory syndrome coronavirus 2, UniProt P0DTD1); assay: In vitro inhibitory activity assay of 3CL protease; assay type: biochemical; settings: read-out: inhibitory activity against 3CL protease
[1] = human breast cancer, 48 hours, 1% FBS, mean ± SD
[2] = human hepatocellular carcinoma, 48 hours, 1% FBS, mean ± SD

Molecule: O=c1c2ccccc2nc(S)n1Cc1cccnc1 [compound 5, 2-Mercapto-3-(pyridin-3-ylmethyl)quinazolin-4(3H)-one]
- IC50 (MCF-7; Homo sapiens, MCF7, 48 h): > 100 µM
- IC50 (HEPG2; Homo sapiens, HepG2, 48 h): > 100 µM

Molecule: O=C(Cn1cnc2ccccc2c1=O)Nc1cc(Cl)ccc1O [4b, N-(5-Chloro-2-hydroxyphenyl)-2-(4-oxoquinazolin-3(4H)-yl)acetamide]
- IC50 (MCF-7; Homo sapiens, MCF7, 48 h): > 100 µM
- IC50 (HEPG2; Homo sapiens, HepG2, 48 h): > 100 µM

Molecule: 3-(((1H-Benzo[d]imidazole-2-yl)methyl)thio)-2-(pyridin-3-ylmethyl)isoquinolin-1(2H)-one [9a]
- IC50 (MCF-7; [1]): > 100 µM
- IC50 (HEPG2.2.15): > 100 µM
- IC50 (MDA-MB-231): > 100 µM
- IC50 (HEPG2; [2]): > 100 µM

Molecule: COc1ccc(NC(=O)Cn2cnc3ccccc3c2=O)c(N)c1 [4g, N-(2-Amino-4-methoxyphenyl)-2-(4-oxoquinazolin-3(4H)-yl)acetamide]
- IC50 (MCF-7; Homo sapiens, MCF7, 48 h): > 100 µM
- IC50 (HEPG2; Homo sapiens, HepG2, 48 h): > 100 µM

Molecule: O=C(Cn1cnc2ccccc2c1=O)Nc1nccs1 [4i, 2-(4-Oxoquinazolin-3(4H)-yl)-N-(thiazol-2-yl)acetamide]
- IC50 (MCF-7; Homo sapiens, MCF7, 48 h): > 100 µM
- IC50 (HEPG2; Homo sapiens, HepG2, 48 h): 47.7 ± 16.2 µM

Molecule: O=C(Cn1cnc2ccccc2c1=O)Nc1ccc(O)cc1[N+](=O)[O-] [4a, N-(4-Hydroxy-2-nitrophenyl)-2-(4-oxoquinazolin-3(4H)-yl)acetamide]
- IC50 (MCF-7; Homo sapiens, MCF7, 48 h): > 100 µM
- IC50 (HEPG2; Homo sapiens, HepG2, 48 h): > 100 µM
- inhibition at 50 µM (SARS-CoV-2 3CL protease): > 50%

Molecule: 3-(((1-(2-Hydroxyethyl)-5-nitro-1H-benzo[d]imidazole-2-yl)methyl)thio)-2-(pyridin-3-ylmethyl)isoquinolin-1(2H)-one [9c]
- IC50 (MCF-7; [1]): > 100 µM
- IC50 (HEPG2.2.15): > 100 µM
- IC50 (MDA-MB-231): > 100 µM
- IC50 (HEPG2; [2]): > 100 µM

Molecule: COc1ccc(NC(=O)Cn2cnc3ccccc3c2=O)c([N+](=O)[O-])c1 [4c, N-(4-methoxy-2-nitrophenyl)-2-(4-oxoquinazolin-3(4H)-yl)acetamide]
- IC50 (MCF-7; Homo sapiens, MCF7, 48 h): > 100 µM
- IC50 (HEPG2; Homo sapiens, HepG2, 48 h): > 100 µM
- inhibition at 50 µM (SARS-CoV-2 3CL protease): > 50%

Molecule: Cc1ccc(NC(=O)Cn2cnc3ccccc3c2=O)c(O)c1 [4d, N-(2-Hydroxy-4-methylphenyl)-2-(4-oxoquinazolin-3(4H)-yl)acetamide]
- IC50 (MCF-7; Homo sapiens, MCF7, 48 h): > 100 µM
- IC50 (HEPG2; Homo sapiens, HepG2, 48 h): > 100 µM

Molecule: O=C(Cn1cnc2ccccc2c1=O)Nc1ccccc1O [4e, N-(2-Hydroxyphenyl)-2-(4-oxoquinazolin-3(4H)-yl)acetamide]
- IC50 (MCF-7; Homo sapiens, MCF7, 48 h): > 100 µM
- IC50 (HEPG2; Homo sapiens, HepG2, 48 h): 54.9 ± 15.2 µM

Molecule: O=C(Cn1cnc2ccccc2c1=O)NCc1cccnc1 [4h, 2-(4-Oxoquinazolin-3(4H)-yl)-N-(pyridin-3-ylmethyl)acetamide]
- IC50 (MCF-7; Homo sapiens, MCF7, 48 h): 58.2 ± 8.04 µM
- IC50 (HEPG2; Homo sapiens, HepG2, 48 h): 51.4 ± 10.2 µM

Molecule: O=C(Cn1cnc2ccccc2c1=O)Nc1ncccc1O [4f, N-(3-Hydroxypyridin-2-yl)-2-(4-oxoquinazolin-3(4H)-yl)acetamide]
- IC50 (MCF-7; Homo sapiens, MCF7, 48 h): > 100 µM
- IC50 (HEPG2; Homo sapiens, HepG2, 48 h): > 100 µM
